Experiment [1] addresses T1, Lysosomal protective protein (Homo sapiens) (UniProt P10619).
T1 sequence (whole entry): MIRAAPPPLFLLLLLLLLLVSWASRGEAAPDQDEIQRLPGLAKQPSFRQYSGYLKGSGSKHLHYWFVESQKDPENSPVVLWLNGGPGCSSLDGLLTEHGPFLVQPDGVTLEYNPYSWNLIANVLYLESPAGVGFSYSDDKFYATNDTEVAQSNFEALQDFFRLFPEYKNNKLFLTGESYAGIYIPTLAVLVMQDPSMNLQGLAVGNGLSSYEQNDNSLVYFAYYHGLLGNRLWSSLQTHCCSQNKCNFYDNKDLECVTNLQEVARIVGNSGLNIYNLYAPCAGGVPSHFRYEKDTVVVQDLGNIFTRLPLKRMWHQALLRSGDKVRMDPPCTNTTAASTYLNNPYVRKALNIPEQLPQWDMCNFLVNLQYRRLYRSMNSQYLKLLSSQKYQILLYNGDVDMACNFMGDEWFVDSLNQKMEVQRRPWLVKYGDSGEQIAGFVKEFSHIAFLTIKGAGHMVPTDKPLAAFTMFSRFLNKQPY
Briefly: Activity of purified human PBMCs Cat A from leukopheresis patient in Con A pool. A digest of the protocol: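 Hydrolase purified from fresh human leukopheresis PBMCs (NP-40 extract; Source Q15, butyl Sepharose HIC, then ConA chromatography). Protein by Bradford; specific activity (pmol/min/μg) corrected for estimated 29-kDa catalytic subunit fraction.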

The species entered for experiment [2] is Homo sapiens. Kind of experiment: Activity of human PBMCs prodrug hydrolase from leukopheresis patient in Q15 pool.
The species entered for experiment [3] is Homo sapiens. Kind of experiment: Activity of human PBMCs prodrug hydrolase from leukopheresis patient in BS-HIC pool.
For experiment [4], the species on record is Homo sapiens. Kind of experiment: Activity of crude extract human PBMCs prodrug hydrolase from leukopheresis patient.

Take `CC(C)OC(=O)[C@H](C)N[P@](=O)(CO[C@H](C)Cn1cnc2c(N)ncnc21)Oc1ccccc1`: the Activity in experiment [1] turned out to be 35000 pmol/min/µg; in the experiment filed under Homo sapiens [2], 112 pmol/min/µg; in the experiment listed under Homo sapiens [3], 730 pmol/min/µg; in the experiment filed under Homo sapiens [4], 16 pmol/min/µg.

Source of the values: ChEMBL document CHEMBL1142204, “Cathepsin A is the major hydrolase catalyzing the intracellular hydrolysis of the antiretroviral nucleotide phosphonoamidate prodrugs GS-7340 and GS-9131” (Antimicrob Agents Chemother, 2007).
